Measurements published in ChEMBL document CHEMBL4152200, “Targeting the entrance channel of NNIBP: Discovery of diarylnicotinamide 1,4-disubstituted 1,2,3-triazoles as novel HIV-1 NNRTIs with high potency against wild-type and E138K mutant virus” (Eur J Med Chem, 2018).
pEC50: −log10 of the molar value.

Test system: Human immunodeficiency virus 1
Assay: Antiviral activity against HIV1 harboring reverse transcriptase K103N mutant infected in human MT4 cells assessed as inhibition of viral replication after 5 days by MTT assay
Type: functional, organism-based
Conditions: Human immunodeficiency virus 1, MT4, 120 h

Structure (SMILES)	pEC50
Cc1cc(C)c(Oc2cc(Nc3ccc(C#N)cc3)ncc2C(=O)NCc2cn(CCCO)nn2)c(C)c1	6.39

Test system: not listed separately
Assay: Selectivity index, ratio of CC50 for human MT4 cells to EC50 for HIV1 harboring reverse transcriptase K103N mutant
Type: toxicity
Conditions: read-out: Ratio CC50/EC50
How it was run: (§1)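 SI is CC₅₀ divided by EC₅₀, both by MTT after 5 days in MT-4 cells. CC₅₀ comes from mock-infected cultures run in parallel and is the concentration reducing their viability by 50%. EC₅₀ comes from cultures infected with the given mutant strain at 100–300 CCID₅₀.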

Structure (SMILES)	selectivity ratio
Cc1cc(C)c(Oc2cc(Nc3ccc(C#N)cc3)ncc2C(=O)NCc2cn(CCCO)nn2)c(C)c1	62

Test system: Human immunodeficiency virus 1
Assay: Resistance factor, ratio of EC50 for HIV1 harboring reverse transcriptase Y181C mutant to EC50 for wild-type HIV-1 3B
Type: functional
Conditions: not given
How it was run: (§2)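 Resistance fold is EC₅₀ against the mutant strain divided by EC₅₀ against WT IIIB. Both EC₅₀ values come from the 5-day MTT protection assay in MT-4 cells infected with 100–300 CCID₅₀ of virus.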

Structure (SMILES)	Ratio EC50
Cc1cc(C)c(Oc2cc(Nc3ccc(C#N)cc3)ncc2C(=O)NCc2cn(CCCO)nn2)c(C)c1	6.2

Test system: Human immunodeficiency virus 1
Assay: Resistance factor, ratio of EC50 for HIV1 harboring reverse transcriptase E138K mutant to EC50 for wild-type HIV-1 3B
Type: functional
Conditions: not given
How it was run: as §2

Structure (SMILES)	Ratio EC50
Cc1cc(C)c(Oc2cc(Nc3ccc(C#N)cc3)ncc2C(=O)NCc2cn(CCCO)nn2)c(C)c1	1.1

Test system: not listed separately
Assay: Selectivity index, ratio of CC50 for human MT4 cells to EC50 for HIV1 harboring reverse transcriptase L100I mutant
Type: toxicity
Conditions: read-out: Ratio CC50/EC50
How it was run: as §1

Structure (SMILES)	selectivity ratio
Cc1cc(C)c(Oc2cc(Nc3ccc(C#N)cc3)ncc2C(=O)NCc2cn(CCCO)nn2)c(C)c1	13

Test system: not listed separately
Assay: Selectivity index, ratio of CC50 for human MT4 cells to EC50 for wild-type HIV1 3B
Type: toxicity
Conditions: read-out: Ratio CC50/EC50
How it was run: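 Wild-type HIV-1 IIIB at 100–300 CCID50 added to MT-4 cells with compound, with mock-infected wells in parallel. MTT viability was read at day 5. […] SI = CC50/EC50.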

Structure (SMILES)	selectivity ratio
Cc1cc(C)c(Oc2cc(Nc3ccc(C#N)cc3)ncc2C(=O)NCc2cn(CCCO)nn2)c(C)c1	678

Test system: not listed separately
Assay: Selectivity index, ratio of CC50 for human MT4 cells to EC50 for HIV1 harboring reverse transcriptase F227L/V106A mutant
Type: toxicity
Conditions: read-out: Ratio CC50/EC50
How it was run: as §1

Structure (SMILES)	selectivity ratio
Cc1cc(C)c(Oc2cc(Nc3ccc(C#N)cc3)ncc2C(=O)NCc2cn(CCCO)nn2)c(C)c1	32

Test system: Human immunodeficiency virus 1
Assay: Antiviral activity against wild-type HIV-1 3B infected in human MT4 cells assessed as inhibition of viral replication after 5 days by MTT assay
Type: functional, organism-based
Conditions: Human immunodeficiency virus 1, 3B, MT4, 120 h

Structure (SMILES)	pEC50
Cc1cc(C)c(Oc2cc(Nc3ccc(C#N)cc3)ncc2C(=O)NCc2cn(CCCO)nn2)c(C)c1	7.43

Test system: Human immunodeficiency virus 1
Assay: Antiviral activity against HIV1 harboring reverse transcriptase Y188L mutant infected in human MT4 cells assessed as inhibition of viral replication after 5 days by MTT assay
Type: functional, organism-based
Conditions: Human immunodeficiency virus 1, MT4, 120 h
How it was run: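 MT-4 cells in exponential growth, resuspended into wells holding HIV-1 stock (IIIB, RES056 K103N/Y181C, F227L/V106A, L100I, K103N, E138K, Y181C or Y188L) at 100–300 CCID₅₀, or into mock-infected wells. Viability read by MTT reduction to formazan, measured spectrophotometrically 5 days post-infection. EC₅₀ is the concentration giving 50% protection against virus-induced cytotoxicity.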

Structure (SMILES)	pEC50
Cc1cc(C)c(Oc2cc(Nc3ccc(C#N)cc3)ncc2C(=O)NCc2cn(CCCO)nn2)c(C)c1	5.50

Test system: Human immunodeficiency virus 1
Assay: Antiviral activity against HIV-1 RES056 harboring reverse transcriptase K103N/Y181C double mutant infected in human MT4 cells assessed as inhibition of viral replication after 5 days by MTT assay
Type: functional, organism-based
Conditions: Human immunodeficiency virus 1, RES056, MT4, 120 h

Structure (SMILES)	pEC50
Cc1cc(C)c(Oc2cc(Nc3ccc(C#N)cc3)ncc2C(=O)NCc2cn(CCCO)nn2)c(C)c1	5.28

Test system: not listed separately
Assay: Selectivity index, ratio of CC50 for human MT4 cells to EC50 for HIV1 harboring reverse transcriptase Y181C mutant
Type: toxicity
Conditions: read-out: Ratio CC50/EC50
How it was run: as §1

Structure (SMILES)	selectivity ratio
Cc1cc(C)c(Oc2cc(Nc3ccc(C#N)cc3)ncc2C(=O)NCc2cn(CCCO)nn2)c(C)c1	109

Test system: Human immunodeficiency virus 1
Assay: Resistance factor, ratio of EC50 for HIV1 harboring reverse transcriptase L100I mutant to EC50 for wild-type HIV-1 3B
Type: functional
Conditions: not given
How it was run: as §2

Structure (SMILES)	Ratio EC50
Cc1cc(C)c(Oc2cc(Nc3ccc(C#N)cc3)ncc2C(=O)NCc2cn(CCCO)nn2)c(C)c1	52.7

Test system: not listed separately
Assay: Selectivity index, ratio of CC50 for human MT4 cells to EC50 for HIV1 harboring reverse transcriptase E138K mutant
Type: toxicity
Conditions: read-out: Ratio CC50/EC50
How it was run: as §1

Structure (SMILES)	selectivity ratio
Cc1cc(C)c(Oc2cc(Nc3ccc(C#N)cc3)ncc2C(=O)NCc2cn(CCCO)nn2)c(C)c1	651

Test system: not listed separately
Assay: Selectivity index, ratio of CC50 for human MT4 cells to EC50 for HIV-1 RES056 harboring reverse transcriptase K103N/Y181C double mutant infected in human MT4 cells
Type: toxicity, cell-based
Conditions: read-out: Ratio CC50/EC50
How it was run: as §1

Structure (SMILES)	selectivity ratio
Cc1cc(C)c(Oc2cc(Nc3ccc(C#N)cc3)ncc2C(=O)NCc2cn(CCCO)nn2)c(C)c1	5

Test system: not listed separately
Assay: Selectivity index, ratio of CC50 for human MT4 cells to EC50 for HIV1 harboring reverse transcriptase Y188L mutant
Type: toxicity
Conditions: read-out: Ratio CC50/EC50
How it was run: as §1

Structure (SMILES)	selectivity ratio
Cc1cc(C)c(Oc2cc(Nc3ccc(C#N)cc3)ncc2C(=O)NCc2cn(CCCO)nn2)c(C)c1	8

Test system: Human immunodeficiency virus 1
Assay: Resistance factor, ratio of EC50 for HIV1 harboring reverse transcriptase F227L/V106A mutant to EC50 for wild-type HIV-1 3B
Type: functional
Conditions: not given
How it was run: as §2

Structure (SMILES)	Ratio EC50
Cc1cc(C)c(Oc2cc(Nc3ccc(C#N)cc3)ncc2C(=O)NCc2cn(CCCO)nn2)c(C)c1	21.1

Test system: Human immunodeficiency virus 1
Assay: Resistance factor, ratio of EC50 for HIV1 harboring reverse transcriptase K103N mutant to EC50 for wild-type HIV-1 3B
Type: functional
Conditions: not given
How it was run: as §2

Structure (SMILES)	Ratio EC50
Cc1cc(C)c(Oc2cc(Nc3ccc(C#N)cc3)ncc2C(=O)NCc2cn(CCCO)nn2)c(C)c1	11.1

Test system: Human immunodeficiency virus 1
Assay: Antiviral activity against HIV1 harboring reverse transcriptase L100I mutant infected in human MT4 cells assessed as inhibition of viral replication after 5 days by MTT assay
Type: functional, organism-based
Conditions: Human immunodeficiency virus 1, MT4, 120 h

Structure (SMILES)	pEC50
Cc1cc(C)c(Oc2cc(Nc3ccc(C#N)cc3)ncc2C(=O)NCc2cn(CCCO)nn2)c(C)c1	5.71

Test system: Human immunodeficiency virus 1
Assay: Antiviral activity against HIV1 harboring reverse transcriptase F227L/V106A double mutant infected in human MT4 cells assessed as inhibition of viral replication after 5 days by MTT assay
Type: functional, organism-based
Conditions: Human immunodeficiency virus 1, MT4, 120 h

Structure (SMILES)	pEC50
Cc1cc(C)c(Oc2cc(Nc3ccc(C#N)cc3)ncc2C(=O)NCc2cn(CCCO)nn2)c(C)c1	6.11

Test system: Human immunodeficiency virus 1
Assay: Resistance factor, ratio of EC50 for HIV1 harboring reverse transcriptase Y188L mutant to EC50 for wild-type HIV-1 3B
Type: functional
Conditions: not given
How it was run: as §2

Structure (SMILES)	Ratio EC50
Cc1cc(C)c(Oc2cc(Nc3ccc(C#N)cc3)ncc2C(=O)NCc2cn(CCCO)nn2)c(C)c1	85.7

Test system: Human immunodeficiency virus 1
Assay: Antiviral activity against HIV1 harboring reverse transcriptase E138K mutant infected in human MT4 cells assessed as inhibition of viral replication after 5 days by MTT assay
Type: functional, organism-based
Conditions: Human immunodeficiency virus 1, MT4, 120 h

Structure (SMILES)	pEC50
Cc1cc(C)c(Oc2cc(Nc3ccc(C#N)cc3)ncc2C(=O)NCc2cn(CCCO)nn2)c(C)c1	7.41

Test system: Human immunodeficiency virus 1
Assay: Antiviral activity against HIV1 harboring reverse transcriptase Y181C mutant infected in human MT4 cells assessed as inhibition of viral replication after 5 days by MTT assay
Type: functional, organism-based
Conditions: Human immunodeficiency virus 1, MT4, 120 h

Structure (SMILES)	pEC50
Cc1cc(C)c(Oc2cc(Nc3ccc(C#N)cc3)ncc2C(=O)NCc2cn(CCCO)nn2)c(C)c1	6.64

Test system: MT4
Assay: Cytotoxicity against human MT4 cells assessed as decrease in cell viability after 5 days by MTT assay
Type: cell-based
Conditions: mt4, 120 h
How it was run: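 Mock-infected MT-4 cells, exponentially growing, seeded with compound in culture medium without virus; run in parallel with the antiviral assay. Viability read spectrophotometrically by MTT reduction five days later.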

Structure (SMILES)	CC50
Cc1cc(C)c(Oc2cc(Nc3ccc(C#N)cc3)ncc2C(=O)NCc2cn(CCCO)nn2)c(C)c1	25200 nM
